Screens (PubChem)
Only some compounds are listed: those with a hit (about 2.3% of all), similar ones and a draw of the others.
Rpn11 block: Rpn11 (PSMD14) deubiquitinase inhibitors, primary screen, biochemical, fluorescence polarization, uHTS; human 26S proteasome, Ub4-pepOG fluorescence polarization; 20S core pre-blocked with epoxomicin; actives 0.59% (n = 360,000); calls only at 20 µM; 26S proteasome non-ATPase regulatory subunit 14 (Homo sapiens), O00487;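 active = inhibition at 20 µM, scaled to each plate's controls, above about 33%, limit read from the data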
Target sequence (O00487 whole entry, looked up): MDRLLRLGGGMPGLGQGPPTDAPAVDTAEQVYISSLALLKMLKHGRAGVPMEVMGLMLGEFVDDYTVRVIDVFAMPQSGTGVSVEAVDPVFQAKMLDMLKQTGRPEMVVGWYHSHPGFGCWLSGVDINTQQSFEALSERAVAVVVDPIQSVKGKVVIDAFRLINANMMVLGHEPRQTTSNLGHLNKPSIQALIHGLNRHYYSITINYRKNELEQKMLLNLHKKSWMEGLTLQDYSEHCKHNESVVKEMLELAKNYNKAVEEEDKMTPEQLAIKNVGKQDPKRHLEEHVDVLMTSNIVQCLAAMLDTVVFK
CSN deneddyl inh: inhibitors of CSN-mediated cullin deneddylation, primary screen, biochemical, fluorescence polarization, uHTS; COP9 signalosome complex subunit 5 (Homo sapiens), Q92905; AID 651999, 2013; Purified CSN, SCF-Nedd8-OG deneddylation; inhibition, % at 12.5 µM; actives 0.38% (n = 360,000);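 active = pattern-corrected inhibition above about 35%, with an unprinted fluorescence ratio check between 0.5 and 1.5, limit read from the data, passing the limit was not always enough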;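 also: 0% = enzyme with substrate and 100% = substrate without enzyme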
Target sequence (Q92905 whole entry, looked up, one chain of several): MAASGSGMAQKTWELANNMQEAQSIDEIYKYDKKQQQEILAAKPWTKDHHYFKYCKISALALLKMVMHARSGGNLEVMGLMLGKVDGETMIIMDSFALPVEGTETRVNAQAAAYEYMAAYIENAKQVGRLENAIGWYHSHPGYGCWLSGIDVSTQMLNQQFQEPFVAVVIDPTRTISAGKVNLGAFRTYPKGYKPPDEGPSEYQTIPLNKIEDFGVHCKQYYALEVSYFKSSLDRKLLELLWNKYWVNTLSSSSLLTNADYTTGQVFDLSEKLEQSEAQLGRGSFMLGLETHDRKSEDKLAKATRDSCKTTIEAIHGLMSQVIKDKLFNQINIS
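Material: human Csn5 produced in HEK293T cells; Input: enzyme 0.24 nM; Reagent: SCFSkp2-Nedd8OG substrate at 10 nM final; Dosing: 12.5 µM compound; Incubation: 90 min reaction at room temperature; Detection: fluorescence polarization of the substrate; Evaluation: % inhibition of substrate cleavage by Csn5; Control set: substrate-only high control, full reaction low control.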
CRFR2-BP ag: agonists of CRF-BP/CRF-R2 complex, primary screen, cell-based, HEK293, calcium dye fluorescence, uHTS; AID 588473, 2011; actives 0.46% (n = 350,000); activation, % at 13.2 µM; calcium dye fluorescence (FLIPR); percent of saturating CRF peptide response; CRF-binding protein / CRF receptor 2 complex (human);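 active = activation of at least 50%, plus an integration ratio under a set limit after plate pattern correction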;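 also: plate controls were neutral control wells without compound for no effect and CRF at EC100 for full effect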
TPT1 inhibitor: Candida albicans TPT1 enzyme inhibitors, primary screen, biochemical, fluorescence polarization; tRNA 2'-phosphotransferase TPT1 (Candida albicans SC5314); recombinant caTPT1, FP RNA substrate dephosphorylation; inhibition, % at 5 µM; actives 0.81% (n = 300,000); AID 1962, 2009;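 active = inhibition above the mean of all tested compounds plus 3 SD, set per screening campaign, cut at about 24% in these data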;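 also: plate controls were DMSO alone for no effect and ferristatin control at 100 nM for full effect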
CRFBP-R2 block: antagonists of CRF-BP/CRF-R2 complex, primary screen, cell-based, HEK293, calcium dye fluorescence, uHTS | inhibition, % at 11.8 µM | AID 588475, 2011 | CRF-induced calcium fluorescence | actives 0.59% (n = 350,000);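 active = inhibition of the ligand-induced calcium signal above about 50% at the single tested concentration, limit read from the data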
HNF4A DNA FP: change in binding of human HNF4A to DNA, primary screen, biochemical, fluorescence polarization, FITC-DNA; AID 1224865, 2016; actives 0.3% (n = 360,000); Hepatocyte nuclear factor 4-alpha (Homo sapiens), P41235; activity change, % at 10 µM; 1 h; in the data active = activity change above about 30%, passing the limit was not always enough
Numbers without * were called inactive; i = inactive; . = not tested or not shown.

SMILES	Rpn11 block	CSN deneddyl inh	CRFR2-BP ag	TPT1 inhibitor	CRFBP-R2 block	HNF4A DNA FP
CC(C)(C)C1COc2ccccc2N1C(=O)c1ccccc1Cl (stereo not given)	i	-2.7	56.9*	1.4	-61.9	-0.7
CCCCNC(=O)CCc1nc2cccnc2n1Cc1ccc(OC)cc1	i	-2.0	-2.3	0.3	69.0*	4.9
O=C(NCC1CCCO1)c1cc(Br)c(Br)s1 (stereo not given)	i	1.6	-1.3	-2.3	-2.1	2.6
CCc1nnc(NC(=O)C2CCCN(c3nc(C)cc(C)n3)C2)s1 (stereo not given)	i	0.1	-2.5	2.1	-72.0	-1.5
CCCN(C(=O)c1cc(Cl)nc2ccccc12)C1CCS(=O)(=O)C1 (stereo not given)	i	5.2	-1.5	2.4	75.1*	0.4
O=c1cc[nH]c2c1ccc1c(=O)cc[nH]c12	i	1.0	0.0	-1.0	6.0	-2.8
O=C1N/C(=C/c2ccc(N3CCOCC3)cc2)C(=O)N1Cc1ccc(F)cc1	i	1.9	4.0	-5.0	0.7	-3.1
COc1ccc(C(C)=NNc2ccc([N+](=O)[O-])cc2S(=O)(=O)Nc2ccccc2C(=O)O)c(OC)c1	i	6.5	-2.4	.	65.7*	2.5
COc1ccc(N(C(=O)c2ccco2)C(C(=O)NC2CCCC2)c2ccc(N3CCOCC3)cc2)c(OC)c1 (stereo not given)	i	4.6	-0.3	-3.6	52.6*	-4.8
Cc1c(C#N)c2ncn(Cc3ccccc3)c(=O)c2n1-c1ccccc1	i	-6.9	-0.4	0.7	-22.3	-2.4
CCOC(=O)c1ccc(CNC(=O)Cn2nnc(-c3ccccc3)n2)o1	i	-1.3	142.5*	-2.2	-100.2	-1.2
c1ccc2c(CN3CCCCC3)csc2c1	i	-13.3	96.3*	-2.5	35.1	-3.5
Cc1nc(CS(=O)c2ccc(Cl)cc2)cc(NCc2ccc(Cl)cc2Cl)n1 (stereo not given)	i	52.0*	2.5	4.1	-41.7	0.0
O=c1cc[nH]c2c(Cl)cccc12	i	0.7	-2.2	0.3	92.3*	3.5
O=C(COc1ccc2c(-c3ccccc3)cc(=O)oc2c1)Nc1ccc(CCO)cc1	i	65.9*	0.5	-0.9	6.1	16.1
COc1ccc(C(=O)N2N=C(c3cccs3)CC2c2ccccc2O)cc1 (stereo not given)	i	-2.2	1.3	3.2	2.7	2.5
CC1CC1c1ccc(/C=C(\C#N)C(=O)Nc2cccc(Cl)c2Cl)o1 (stereo not given)	i	-3.4	58.5*	1.7	-75.0	1.1
CCc1nnc(NS(=O)(=O)c2ccc(NC(=S)NC(=O)/C=C/c3ccccc3)cc2)s1	i	3.6	-1.4	-0.2	55.7*	-4.1
Cc1cccc(C)c1C(O)c1ncc(-c2ccc(F)cc2)[nH]1 (stereo not given)	i	2.2	.	.	.	-5.6
CCCCC[C@@H]1C=C(C(=O)O)[C@H](c2cccc(C)c2)N1S(=O)(=O)c1ccc(C)cc1	i	2.7	-2.3	.	60.3*	-3.0
Cc1c(Cl)c(C(=O)N2CCCC2)nn1C	i	-0.1	-2.1	-0.4	-1.8	-0.7
O=C(O)c1ccc(-c2nc(-c3ccccc3)c(-c3ccccc3)[nH]2)cc1	i	-3.9	11.2	-1.5	-6.5	-0.2
NC(=O)c1ccccc1NC(=O)c1ccccc1Cl	i	1.9	0.1	0.9	4.3	-0.2
CCN(Cc1ccccc1)C(=O)C1CCN(Cc2ccc(OC)c(OC)c2OC)CC1	i	4.8	0.1	0.5	2.2	-2.5
CCCCCCn1c(=O)[nH]c2nc3cc(N)c(C)cc3nc2c1=O	i	-74.4	324.9*	.	-227.9	-92.5
SMILES	Rpn11 block	CSN deneddyl inh	CRFR2-BP ag	TPT1 inhibitor	CRFBP-R2 block	HNF4A DNA FP
O=C(CSC(=S)N1CCOCC1)Nc1nccs1	i	-4.2	-1.8	-4.0	-1.6	-1.1
C=CCOC(=O)c1cn(CC)c2nc(C)ccc2c1=O	i	-7.6	0.3	0.9	9.7	-1.1
O=C(NCc1ccc(F)cc1)C(=O)NCC1OCCN1C(=O)c1ccc(Cl)cc1 (stereo not given)	i	0.6	-5.4	4.7	59.7*	4.7
C=CCc1cccc2cc(C(=O)Nc3ccc(F)cc3)c(=O)oc12	i	-3.1	-1.1	-1.8	5.3	0.9
Cc1ccc(N=C2C(=O)Nc3c(C)cccc32)cc1	i	-4.3	-0.4	-4.7	14.5	-2.2
CCn1nc(-c2ccccc2)c2nc3ccccc3nc21	i	-21.6	159.5*	-9.5	-187.7	-38.1
NS(=O)(=O)c1ccc(N2CCCC2=O)c([N+](=O)[O-])c1	i	-0.6	-1.3	-4.2	38.2	2.0
Cc1cc(C)c2nc3sc(=Cc4ccc(-c5ccccc5C(=O)O)o4)c(=O)n3c2c1	.	142.3*	.	.	.	72.1
O=C(Nc1ccc(N2CCCCC2)cc1)c1ccc2c(c1)OCCO2	i	3.4	-0.6	0.4	5.7	-1.2
COc1cc(-c2cc(C(=O)NN3CCN(C)CC3)c3ccccc3n2)cc(OC)c1OC	.	.	.	4.0	.	.
CCCCNC(=O)CCn1c(=O)c2ccccc2n(Cc2ccccc2C)c1=O	i	4.1	-2.2	1.1	64.9*	2.5
COc1cc(-c2noc(C)c2C(=O)NCc2ccc3c(c2)OCO3)cc(OC)c1OC	i	-1.7	-1.3	.	7.2	1.2
COc1ccc(CC(=O)NC(=S)Nc2cccc(C)c2)cc1	i	-2.4	58.4*	1.4	-24.7	0.1
Cc1cc(N2CCOCC2)c2c(N)c(C)cc(C)c2n1	i	-6.1	-2.2	-2.5	-8.2	2.4
O=C(N/C=C/c1ccco1)NCc1ccccc1	i	11.2	3.2	7.9	3.9	-7.4
CCCn1c(N)c(C(=O)CSc2nnc(-c3c[nH]c4ccccc34)n2C2CC2)c(=O)[nH]c1=O	i	-1.7	-0.1	.	16.1	2.3
Cc1ccc(S(=O)(=O)N/N=C/c2ccc(OC3CSC3)cc2)cc1	i	0.1	75.4*	-1.2	-61.2	2.1
NC(=O)c1c(NC(=O)c2cccnc2)sc2c1CCCC2	i	-6.8	-1.0	5.3	-1.8	-1.8
